In article PMC4410974 (Clinical cancer research : an official journal of the …, 2012):

Tests used:
Adverse events = assay type: in vivo, human
[1] = test system: p70S6 kinase phosphorylation at Thr389; assay: p70S6K phosphorylation at Thr389 in peripheral blood lymphocytes; assay type: in vivo, human
Method in brief: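 Sirolimus-alone study only, oral weekly dosing. Blood drawn before dosing at baseline, week 1 day 2 and day 4, week 2 day 1, week 5 day 1. CD3+ cells enriched after density centrifugation, cryopreserved, then given medium or PMA (0.5 µg/ml) plus ionomycin (0.025 µg/ml), 1 hr, 37 °C. Western blot for phospho-Thr389 and total p70S6K, densitometry, cohort means, paired t-test. Indirect response model with rebound (kin, kout; baseline 100%), FOCE with interaction.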

[2] = Tumor response by RECIST 1.0; assay type: in vivo, human
[3] = oral multiple dosing; ref [17]–[19]; cited from earlier work
[4] = three studies collectively, 138 subjects
[5] = indirect response model with rebound

In the case of `CO[C@H]1C[C@@H]2CC[C@@H](C)[C@@](O)(O2)C(=O)C(=O)N2CCCC[C@H]2C(=O)O[C@H]([C@H](C)C[C@@H]2CC[C@@H](O)[C@H](OC)C2)CC(=O)[C@H](C)/C=C(\C)[C@@H](O)[C@@H](OC)C(=O)[C@H](C)C[C@H](C)/C=C/C=C/C=C/1C` [Sirolimus], the “Decreased platelets (adverse event)” value (Adverse events; Sirolimus Alone 60mg) is reported as 1, the “Diarrhea (adverse event)” value (Adverse events; Sirolimus Alone 60mg) is reported as 6 and the “Diarrhea, grade 3 or 4” value (Adverse events; Sirolimus Alone 60mg) is reported as 1. The “Elevated Transaminases (adverse event)” value (Adverse events; Sirolimus Alone 60mg) was 1, the “Fatigue (adverse event)” value (Adverse events; Sirolimus Alone 60mg) was 5 and the “Fever (adverse event)” value (Adverse events; Sirolimus Alone 60mg) was 1. The “Hyperglycemia (adverse event)” value (Adverse events; Sirolimus Alone 60mg) was 4, the “Hyperlipidemia (adverse event)” value (Adverse events; Sirolimus Alone 60mg) was 6 and the “Hyperlipidemia, grade 3 or 4” value (Adverse events; Sirolimus Alone 60mg) was 1. For the same compound, the “Infection (adverse event)” value (Adverse events; Sirolimus Alone 60mg) was 1, the “Lymphopenia (adverse event)” value (Adverse events; Sirolimus Alone 60mg) was 3 and the “Nausea (adverse event)” value (Adverse events; Sirolimus Alone 60mg) was 6. For the same compound, the “Rash (adverse event)” value (Adverse events; Sirolimus Alone 60mg) was 1, the “Vomiting (adverse event)” value (Adverse events; Sirolimus Alone 60mg) was 5 and the “Weight Loss (adverse event)” value (Adverse events; Sirolimus Alone 60mg) was 4. The “Altered taste (adverse event)” value (Adverse events; Total (n=138)) was 5, the “Anemia (adverse event)” value (Adverse events; Total (n=138)) was 46 and the “Anemia, grade 3 or 4” value (Adverse events; Total (n=138)) was 5. The “Anorexia (adverse event)” value (Adverse events; Total (n=138)) was 32, the “Anorexia, grade 3 or 4” value (Adverse events; Total (n=138)) was 1 and the “Decreased platelets (adverse event)” value (Adverse events; Total (n=138)) was 22. For the same compound, the “Diarrhea (adverse event)” value (Adverse events; Total (n=138)) was 58, the “Diarrhea, grade 3 or 4” value (Adverse events; Total (n=138)) was 3 and the “Dyspnea (adverse event)” value (Adverse events; Total (n=138)) was 6. The “Dyspnea, grade 3 or 4” value (Adverse events; Total (n=138)) was 1, the “Edema (adverse event)” value (Adverse events; Total (n=138)) was 5 and the “Edema, grade 3 or 4” value (Adverse events; Total (n=138)) was 1. For the same compound, the “Elevated Creatinine (adverse event)” value (Adverse events; Total (n=138)) was 1, the “Elevated Transaminases (adverse event)” value (Adverse events; Total (n=138)) was 23 and the “Elevated Transaminases, grade 3 or 4” value (Adverse events; Total (n=138)) was 2. The “Epistaxis (adverse event)” value (Adverse events; Total (n=138)) was 1, the “Fatigue (adverse event)” value (Adverse events; Total (n=138)) was 46 and the “Fatigue, grade 3 or 4” value (Adverse events; Total (n=138)) was 3. The “Fever (adverse event)” value (Adverse events; Total (n=138)) was 4, the “Hand & Foot Syndrome (adverse event)” value (Adverse events; Total (n=138)) was 2 and the “Hyperglycemia (adverse event)” value (Adverse events; Total (n=138)) was 72. The “Hyperglycemia, grade 3 or 4” value (Adverse events; Total (n=138)) was 7, the “Hyperlipidemia (adverse event)” value (Adverse events; Total (n=138)) was 59 and the “Hyperlipidemia, grade 3 or 4” value (Adverse events; Total (n=138)) was 3. For the same compound, the “Hypertension (adverse event)” value (Adverse events; Total (n=138)) was 2, the “Hypocalcemia (adverse event)” value (Adverse events; Total (n=138)) was 2 and the “Hypoglycemia (adverse event)” value (Adverse events; Total (n=138)) was 1(1). The “Hypoglycemia, grade 3 or 4” value (Adverse events; Total (n=138)) was 1(1), the “Hypoxia (adverse event)” value (Adverse events; Total (n=138)) was 2 and the “Infection (adverse event)” value (Adverse events; Total (n=138)) was 14. For the same compound, the “Infection, grade 3 or 4” value (Adverse events; Total (n=138)) was 4, the “Leukopenia (adverse event)” value (Adverse events; Total (n=138)) was 17 and the “Lymphopenia (adverse event)” value (Adverse events; Total (n=138)) was 56. The “Lymphopenia, grade 3 or 4” value (Adverse events; Total (n=138)) was 14, the “Mood Alteration (adverse event)” value (Adverse events; Total (n=138)) was 2 and the “Mucocutaneous dryness (adverse event)” value (Adverse events; Total (n=138)) was 6. For the same compound, the “Mucositis (adverse event)” value (Adverse events; Total (n=138)) was 17, the “Myalgia (adverse event)” value (Adverse events; Total (n=138)) was 3 and the “Nail Changes (adverse event)” value (Adverse events; Total (n=138)) was 1(1). The “Nail Changes, grade 3 or 4” value (Adverse events; Total (n=138)) was 1(1), the “Nausea (adverse event)” value (Adverse events; Total (n=138)) was 48 and the “Nausea, grade 3 or 4” value (Adverse events; Total (n=138)) was 2. For the same compound, the “Neutropenia (adverse event)” value (Adverse events; Total (n=138)) was 7, the “Paresthesia (adverse event)” value (Adverse events; Total (n=138)) was 2 and the “Pleural Effusion (adverse event)” value (Adverse events; Total (n=138)) was 1. The “Pneumonia (adverse event)” value (Adverse events; Total (n=138)) was 5, the “Pneumonia, grade 3 or 4” value (Adverse events; Total (n=138)) was 4 and the “Pruritis (adverse event)” value (Adverse events; Total (n=138)) was 6. For the same compound, the “Rash (adverse event)” value (Adverse events; Total (n=138)) was 14, the “Vomiting (adverse event)” value (Adverse events; Total (n=138)) was 33 and the “Vomiting, grade 3 or 4” value (Adverse events; Total (n=138)) was 1. For the same compound, the “Weight Loss (adverse event)” value (Adverse events; Total (n=138)) was 15, the “Hyperglycemia, subjects with toxicity” value (Adverse events; [4]) was 52% and the “Hyperlipidemia, subjects with toxicity” value (Adverse events; [4]) was 43%. For the same compound, the “Lymphopenia, subjects with toxicity” value (Adverse events; [4]) was 41%, the phospho-p70S6K activity ([1]; 10 mg weekly dose, 1 week after the initial dose (data not shown)) was “suppressed” and the “phospho-p70S6K in peripheral T cells” value ([1]; 48 hours after administration, all dose levels, sirolimus alone study, p = 0.006) was “inhibition”. For the same compound, the “kout (first-order rate constant for loss of phospho-p70S6K), typical value” [1, 5] was 0.05, the “krebound, typical value” [1, 5] was 11.3 mL/ng and the “kin (zero-order rate constant for gain of phospho-p70S6K), typical value” ([1]; indirect response model with rebound, baseline phosphorylation 100%) was 5.5. For the same compound, the “Rebound effect on phospho-p70S6K (levels exceeded baseline at later time points), subjects” value ([1]; sirolimus alone study) was “six out of twelve”, the Partial response ([2]; collective studies, patient with epithelioid hemangioendothelioma with hepatic metastases) was “One partial response” and the “Stable disease, number of subjects” value ([2]; per study) was 16. The “Stable disease, percent of subjects” value ([2]; per study) was 40% and the volume of distribution [3] was 12 L/kg.
